# Values joined by “and” are separate entries in the source; they are usually repeats but may differ in a detail not shown here. Equal entries are not always repeated. The whole screen tested about 360,000 compounds, of which about 1,400 (0.39%) were called active. The entries come from a sample that favours actives as a whole. Unmarked numbers belong to inactive results.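 How the source made its calls: active means pattern-corrected inhibition above about 35%, with an unprinted fluorescence ratio check between 0.5 and 1.5 (limit read from the data, passing the limit was not always enough); inactive means the rest.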
# Target: COP9 signalosome complex subunit 5 (Homo sapiens) (UniProt Q92905)
# Sequence (Q92905 whole entry, looked up, one chain of several): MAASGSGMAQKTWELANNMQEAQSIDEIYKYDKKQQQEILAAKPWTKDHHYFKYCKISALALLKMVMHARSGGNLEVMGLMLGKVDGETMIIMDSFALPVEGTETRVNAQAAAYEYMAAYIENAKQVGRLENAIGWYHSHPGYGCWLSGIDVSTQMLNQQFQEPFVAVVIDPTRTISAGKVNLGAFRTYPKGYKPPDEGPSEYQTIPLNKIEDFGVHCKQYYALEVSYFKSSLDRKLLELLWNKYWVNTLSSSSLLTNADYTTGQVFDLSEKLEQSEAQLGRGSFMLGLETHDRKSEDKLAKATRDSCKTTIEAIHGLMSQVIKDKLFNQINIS
# Experiment: inhibitors of CSN-mediated cullin deneddylation, primary screen, biochemical, fluorescence polarization, uHTS (AID 651999);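 further: 0% = enzyme with substrate and 100% = substrate without enzyme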
# Settings: Purified CSN, SCF-Nedd8-OG deneddylation, at 12.5 µM, hits give high values
# Method in brief: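 Material: human Csn5 produced in HEK293T cells; Input: enzyme 0.24 nM; Reagent: SCFSkp2-Nedd8OG substrate at 10 nM final; Dosing: 12.5 µM compound; Incubation: 90 min reaction at room temperature; Detection: fluorescence polarization of the substrate; Evaluation: % inhibition of substrate cleavage by Csn5; Control set: substrate-only high control, full reaction low control.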
row,Compound,inhibition
1,Cc1c(CNCCc2ccccc2)c(C(=O)O)c(C)n1-c1ccccc1,-2.52%
2,CCCNC(=O)C(=O)Nc1cc2c3c(c1)CCC(=O)N3CCC2,-1.23%
3,CC(=O)NS(=O)(=O)c1ccc(NC(=O)/C=C/c2ccccc2Cl)cc1,4.02%
4,O=C1NC2(CCCCC2)N=C1c1ccccc1,-2.27%
5,O=C(C(=O)N1CCc2ccccc2C1)c1c[nH]c2ccccc12,3.61%
6,CC(C)N1CCC(NC(=O)Nc2ccccc2)CC1,-2.66%
7,CCN(/N=C/c1ccc(N(C)C)cc1)c1nc2ccccc2[nH]1,-1.85%
8,CC(Oc1ccc(-c2ccccc2)c(F)c1)c1ccn(S(=O)(=O)c2cccc3ccccc23)n1 (stereo not given),3.61%
9,CC(NC(=O)C(=O)N/N=C/c1ccc(Cl)cc1)c1ccccc1 (stereo not given),-2.35%
10,COc1ccc(NC(=O)CC2SC(N3CCCCC3)=NC2=O)cc1OC (stereo not given),0.22%
11,Cc1cccc(N(C)C(=O)CN2C(=O)COc3ccc(S(=O)(=O)N4CCCCCC4)cc32)c1,-4.61%
12,Cc1ccc(CC2C(=O)N(c3ccc(F)cc3)C(=O)C2C)cc1 (stereo not given),-0.88%
13,CC(=O)Nc1cc(-c2ccc(N3CCN(C)CC3)cc2)cn2c(-c3ccc(F)cc3)cnc12,9.21%
14,Cc1nn(C)c(Cl)c1CN1CCC(Oc2ccc(C(=O)N3CCCC3)cc2)CC1,-0.97%
15,CCc1nn(CCCN2CCN(c3cccc(Cl)c3)CC2)c(=O)n1CCOc1ccccc1,-4.47% and -2.79%
16,O=C(O)CC(c1ccccc1F)N1Cc2ccccc2C1=O (stereo not given),-0.99%
17,COc1cc(CN(C)Cc2nc3cc(C(F)(F)F)ccc3c(=O)[nH]2)ccc1OC(F)F,5.3%
18,CCOC(=O)C1CCN(C(=O)CC2C(=O)N(Cc3ccccc3)C(C)c3nc4ccccc4n32)CC1 (stereo not given),4.78%
19,CCN(C(=O)Cc1c(C(=O)O)n(CC)c2ccccc12)c1ccccc1C,-2.24%
20,Nc1c(-c2ccc(F)cc2)cnc2ncnn12,2.66%
21,CCOC(=O)N1CCN(S(=O)(=O)N2CCCC(C(=O)NCCCN3CCC(C)CC3)C2)CC1 (stereo not given),2.45%
22,CCCn1c(C)cc(-c2csc(NC(=O)CCc3nc4ccccc4c(=O)[nH]3)n2)c1C,5.04%
23,Cc1ccc(CNS(=O)(=O)c2ccc3c(c2)N(C)CCO3)cc1,-2.61%

row,Compound,inhibition
1,O=S(=O)(Nc1ccc2ccccc2c1)N1CCCCC1,-1.67%
2,C#CCOCCOCCOCCNc1nc(N2CCN(C(=O)CCCCCCCCCCNC(=O)Cn3cc(CCCCCN)nn3)CC2)nc(N2CCN(C(=O)CCCCCCCCCCNC(=O)[C@H](CO)n3cc(CCCSC)nn3)CC2)n1,89% (active)
3,C#CCOCCOCCOCCNc1nc(N2CCN(C(=O)C(Cc3ccc(O)cc3)n3cc(C(N)CC(C)C)nn3)CC2)nc(N2CCN(C(=O)C(Cc3ccc(O)cc3)n3cc(C(N)C(C)CC)nn3)CC2)n1 (stereo not given),0.38%
4,COc1ccc(NC(=O)CSc2nnc(Cc3ccccc3)c(=O)n2N)cc1,2.76%
5,COC(=O)N/N=C/c1c[n+]([O-])c2ccccc2[n+]1[O-],-7.07%
6,Cc1cccn2c(=O)c3cc(C(=O)NC4CCCCC4)sc3nc12,38.6% (active)
7,CC1CCN(S(=O)(=O)c2ccc(S(=O)(=O)NCc3ccco3)cc2)CC1,0.01%
8,N#Cc1c(NC(=O)CCCN2C(=O)c3ccccc3C2=O)oc(-c2ccccc2)c1-c1ccccc1,-3.56%
9,COc1ccc(CCN(Cc2cc3cccc(C)c3[nH]c2=O)C(=O)N2CCCC2)cc1OC,2.45%
10,Cc1ccc2nc(-c3ccncc3)cc(C(=O)Nc3ccc(OC(F)F)cc3)c2c1,42% (active)
11,N#Cc1cc([N+](=O)[O-])ccc1Oc1cccc(/C=N/NC(=O)c2ccc(Cl)cc2)c1,1.22%
12,COC(=O)[C@@]12C[C@@H](CC(=O)NCc3cccc(C(F)(F)F)c3)C(=O)N(Cc3ccco3)C1=CCC(C)(C)C2,1.26%
13,COc1ccc(CCc2nc(-c3cccs3)no2)cc1,1.58%
14,O=C(NCc1ccccc1)C1=C[C@@H](c2ccc(C(F)(F)F)cc2)C[C@@H](OCc2ccc(CO)cc2)O1,4.14%
15,Cc1ccc(N=C2NC(=O)/C(=C/C=C/c3ccco3)S2)cc1C,51.9% (active)
16,Cc1cccc(-c2cnc(C(O)c3cc(C)cc(C)c3)[nH]2)c1 (stereo not given),-2.61%
17,CCCC(=O)n1nc(NCc2ccc(OC)cc2)nc1NCc1ccc(OC)cc1,0.03%
18,Cc1ccc(OCC(=O)Oc2ccccc2[N+](=O)[O-])cc1,1.14%
19,Cc1ccc(OCCNC(=O)c2cccc(S(=O)(=O)N3CCN(Cc4ccccc4)CC3)c2)cc1,-1.93%
20,COc1cc(C=NC2CCCCC2)ccc1O,4.95%
21,COc1ccc2[nH]c3c(C)c4cc[n+](C)cc4c(C)c3c2c1,102% (active)
22,CCc1ccc(CNC(=O)CCc2nc(-c3cccs3)no2)cc1,90.8% (active)
23,O=C(CCN1C(=O)c2ccccc2C1=O)NNC(=O)c1ccc(Cl)cc1Cl,-5.29%

row,Compound,inhibition
1,COC(=O)c1ccc(CN2CCN(CCCc3ccccc3)C(CCO)C2)cc1 (stereo not given),-2.91%
2,Cc1nc(SCC(=O)NC2CCCCC2C)c(C#N)c(C)c1C (stereo not given),0.75%
3,O=C(NCCCO)/C(=C\C=C\c1ccccc1)NC(=O)c1ccccc1Cl,-3.06%
4,CN(CC(=O)NC1CCCCC1)S(=O)(=O)c1cccc2cccnc12,-6.5%
5,CCCN(CC1CC1)C(=S)NC(=O)c1ccccc1Br,-6.61%
6,O=C(CCC(=O)N1CCCC1)Nc1ccc([N+](=O)[O-])cc1,-2.97%
7,O=C(Nc1ccncc1)c1cc(-c2ccccn2)nc2ccc(Br)cc12,51.3% (active)
8,CCOC(=O)C1CCCN(CCSc2ccc(C)cc2)C1 (stereo not given),-0.91%
9,COc1cc(/C=C(\C#N)c2nc3c(s2)CC(C)CC3)ccc1O (stereo not given),82% (active)
10,CC1(C)C2CCC1(CS(=O)(=O)NCCc1c[nH]c3ccccc13)C(=O)C2 (stereo not given),-3.93%
11,C=CCN(c1ccc(Cl)cc1)S(=O)(=O)c1cccc(C(=O)OCC(=O)N(C)C)c1,-4.63%
12,CCOC(=O)C1(Cc2cccc(OC)c2)CCN(C(C)CC(C)(C)O)CC1 (stereo not given),0.5%
13,COc1cccc(/C=N/NC(=O)c2[nH]nc3c2CCc2ccccc2-3)c1O,67% (active)
14,C[C@H](CO)N1C[C@H](C)[C@@H](CN(C)C(=O)c2cnccn2)Oc2ncc(Br)cc2C1=O,-0.87%
15,COc1ccc(C2OCC3(CO2)SC(=O)NC3=O)cc1OC (stereo not given),-7.79%
16,CC[n+]1cc(C)ccc1/C=C/c1ccc(N(C)C)cc1,35.4% (active)
17,CCOc1ccc(NC(=O)CN(C)CC(=O)NC(C)c2ccccc2)cc1OCC (stereo not given),2.1%
18,Cc1ccc(-c2ccc(CN3C(C)C(=O)N(Cc4cn(CCC5OCCCO5)nn4)CCS3(=O)=O)cc2)cc1 (stereo not given),0.07%
19,CCc1nc2ccc(C(=O)N(C)CCN(C)C)cn2c1N(CC)CCOC,-0.82%
20,O=C(Nc1ccc(Br)cc1)c1cc(S(=O)(=O)Nc2ccccn2)ccc1Cl,-4.77%
21,O=C(COc1ccc(S(=O)(=O)N2CCCCC2)cc1)NCc1ccccn1,-4.23%
22,Cc1cc2nc(-c3ccco3)c(Cc3cccc(F)c3)n2c(C)c1Br,38.5% (active)
23,CN1CCNC(=O)C1CC(=O)N1CC=C(c2ccc(F)cc2)CC1 (stereo not given),-1.53%

row,Compound,inhibition
1,Cn1ccnc1-c1nnn(-c2ccc(F)cc2)n1,-1.15%
2,COc1cc(/C=C(\C#N)c2nc3ccccc3[nH]2)ccc1O,73.3% (active)
3,O=C1CC(c2c(F)cccc2Cl)C(n2cncn2)C(O)=C1C1NCCc2ccccc21 (stereo not given),-3.94%
4,Cc1ccc(NC(=O)CN(C)S(=O)(=O)c2cnc[nH]2)cc1C,-2.5%
5,COc1cc(/C=C2/C(=O)NN(c3cccc(Cl)c3)C2=O)cc(Br)c1O,44.4% (active)
6,C=CCSc1nc2c(c(=O)[nH]1)C(C(C)C)C(C#N)=C(N)O2 (stereo not given),-4.61%
7,COc1ccc2c(c1)c(=Cc1ccc(N(C)C)cc1)c1cc(-c3ccccc3)[n+](C)n12,61.6% (active)
8,FC(F)(F)c1ccccc1Cc1c(-c2ccccc2)nc2c3ccccc3ccn12,3.57%
9,COc1cccc(C(O)c2ncc(-c3ccc4ccccc4c3)[nH]2)c1 (stereo not given),-4.1%
10,O=C(NCCc1ccccc1)C(=O)NCC1OCCN1S(=O)(=O)c1cccs1 (stereo not given),0%
11,COc1ccc(N2CCN(C(=O)CNS(=O)(=O)c3ccc(C)c(C)c3)CC2)cc1,-4.8%
12,O=C(C1CCN(C2CCN(Cc3ccc4cc(F)ccc4n3)CC2)CC1)N1CCCC1,1%
13,O=C(O)CC/C(=N\NC(=O)c1ccc(F)cc1)c1ccc(Br)cc1,51.7% (active)
14,COc1ccc(NC(=O)C2CCC(CNc3c(N4CCCCC4)c(=O)c3=O)CC2)c(OC)c1 (stereo not given),1.79%
15,Cc1ccccc1C(=O)NNC(=O)CN1C(=O)c2ccccc2C1=O,6.43%
16,COc1ccc(CCNC2=CC(=O)CC(C)(C)C2)cc1,-5.48%
17,CCCCCN(C(=O)CCC(=O)OCC(=O)NCc1ccc(OC)cc1)c1c(N)n(CCCC)c(=O)[nH]c1=O,4.14%
18,CS(=O)(=O)c1ccc2c(c1)SC1=NC(=O)/C(=C/c3ccco3)C(=N)N12,58.8% (active)
19,COc1ccc(C)cc1NC(=O)c1cc(-c2ccccc2)nc2c1cnn2C(C)C,-2.82%
20,COc1ccc(-n2nnc3c(=O)n(CC(=O)N4CCC(Cc5ccccc5)CC4)cnc32)cc1,-0.9%
21,O=C(Nc1ccc(C2CC2(Cl)Cl)cc1)c1cccc([N+](=O)[O-])c1 (stereo not given),-0.73%

# Source: PubChem BioAssay AID651999 (Sanford-Burnham Center for Chemical Genomics, 2013)
